{
  "source": "paper PMC9040061",
  "about": "(ACS infectious diseases, 2020)",
  "key": {"E. coli 70S ribosome": {"system": "E. coli 70S ribosome", "test": "In vitro translation inhibition assay", "assay_type": "biochemical, Escherichia coli", "conditions": "read-out: IC50, in vitro translation, PURE system"}, "Escherichia coli BAS 849": {"system": "Escherichia coli BAS 849", "test": "MIC, microtiter broth dilution", "assay_type": "cell-based", "conditions": "E. coli BAS 849, deficient outer-membrane structure", "in_short": "(§1)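 MICs were measured by broth microdilution in LB broth against E. coli DH5α, BL21(DE3) and BAS 849, the last an outer-membrane-defective strain with raised permeability. Tetracycline and ampicillin served as reference antibiotics. Values are means of at least three biological replicates.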"}, "[1]": {"system": "UPPS-overexpressed E. coli BAS 849", "test": "In vivo growth inhibition assay on agar", "assay_type": "cell-based, Escherichia coli", "conditions": "overexpression of EfaUPPS, SauUPPS and EcoUPPS; compound at 8 μg/mL; IPTG 0.5 mM", "in_short": "(§2)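 E. coli BAS 849 carried pQE80L (T5 promoter) either empty or bearing the UPPS gene from E. faecalis ATCC 29212, S. aureus ATCC 29213 or E. coli DH5α. Cultures were spread on LB agar with ampicillin, IPTG and test compound, incubated overnight at 37 °C and scored for growth.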"}, "wild-type EfaUPPS": {"molecular_target": "wild-type EfaUPPS (Enterococcus faecalis, UniProt Q831K9)", "test": "Surface plasmon resonance binding assay", "conditions": "for Kd: read-out: equilibrium dissociation constant (KD), SPR, wild-type EfaUPPS, one-state binding model"}, "[2]": {"system": "E. coli BAS 849 transformed with the empty vector pQE80L", "test": "In vivo growth inhibition assay on agar", "assay_type": "cell-based, Escherichia coli", "conditions": "compound at 8 μg/mL, IPTG 0.5 mM", "in_short": "as §2"}, "[3]": {"molecular_target": "recombinant E. faecalis UPPS (EfaUPPS) (Enterococcus faecalis, UniProt Q831K9)", "test": "UPPS inhibition assay", "assay_type": "biochemical", "conditions": "for IC50: EfaUPPS, enzyme-coupled fluorescence assay"}, "normal E. coli species": {"system": "normal E. coli species", "test": "MIC, microtiter broth dilution", "assay_type": "cell-based, Escherichia coli", "in_short": "as §1"}, "[4]": {"molecular_target": "recombinant E. coli UPPS (EcoUPPS) (Escherichia coli, UniProt P60472)", "sequence (P60472 whole entry)": "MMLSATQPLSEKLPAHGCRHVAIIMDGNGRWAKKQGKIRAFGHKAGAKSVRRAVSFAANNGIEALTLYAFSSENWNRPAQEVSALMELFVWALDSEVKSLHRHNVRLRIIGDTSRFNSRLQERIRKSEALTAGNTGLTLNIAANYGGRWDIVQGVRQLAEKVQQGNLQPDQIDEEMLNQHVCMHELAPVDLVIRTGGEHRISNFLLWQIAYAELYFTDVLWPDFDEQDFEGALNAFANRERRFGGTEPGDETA", "assay_type": "biochemical"}, "[5]": {"molecular_target": "recombinant S. aureus UPPS (SauUPPS) (Staphylococcus aureus, UniProt P60477)", "test": "UPPS inhibition assay", "assay_type": "biochemical"}, "EfaUPPS S74T mutant": {"molecular_target": "EfaUPPS S74T mutant (Enterococcus faecalis, UniProt Q831K9, S80T)", "test": "UPPS inhibition assay, mutant enzyme", "assay_type": "biochemical", "in_short": "(§3)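 Mutant E. faecalis UPPS was His-tagged in pET28a, expressed in E. coli BL21(DE3) (1 mM IPTG, 16 °C, 16 h) and purified by Ni-NTA and gel filtration. Assays ran 30 min at 37 °C in 100 mM Tris-HCl pH 7.5, 0.5 mM MgCl2, 50 mM KCl, 35 μM IPP, 5 μM FPP, 0.005% Triton X-100, and were EDTA-stopped. Released pyrophosphate was read by coupled fluorescence (316/456 nm). Mutant IC50 was compared with wild type; at least three biological replicates.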"}, "EfaUPPS R42A mutant": {"molecular_target": "EfaUPPS R42A mutant (Enterococcus faecalis, UniProt Q831K9, R48A)", "test": "UPPS inhibition assay, mutant enzyme", "assay_type": "biochemical", "in_short": "as §3"}, "EfaUPPS N31E mutant [6]": {"molecular_target": "T1, EfaUPPS N31E mutant (Enterococcus faecalis, UniProt Q831K9, N37E)", "T1 sequence (Q831K9 1-271 N37E)": "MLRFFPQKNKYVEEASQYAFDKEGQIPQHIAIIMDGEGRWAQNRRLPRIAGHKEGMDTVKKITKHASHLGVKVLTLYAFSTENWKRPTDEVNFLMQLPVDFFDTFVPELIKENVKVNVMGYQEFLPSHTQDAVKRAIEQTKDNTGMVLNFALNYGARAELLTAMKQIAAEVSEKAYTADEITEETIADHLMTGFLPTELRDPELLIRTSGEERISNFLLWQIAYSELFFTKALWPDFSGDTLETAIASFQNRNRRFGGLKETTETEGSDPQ", "test": "UPPS inhibition assay, mutant enzyme", "assay_type": "biochemical", "conditions": "N31E mutant versus wild-type EfaUPPS", "in_short": "as §3"}, "EfaUPPS F73S mutant": {"molecular_target": "EfaUPPS F73S mutant (Enterococcus faecalis, UniProt Q831K9, F79S)", "test": "UPPS inhibition assay, mutant enzyme", "assay_type": "biochemical", "in_short": "as §3"}, "EfaUPPS M28W mutant [7]": {"molecular_target": "T2, EfaUPPS M28W mutant (Enterococcus faecalis, UniProt Q831K9, M34W)", "T2 sequence (Q831K9 1-271 M34W)": "T1 sequence (Q831K9 1-271 N37E) with M34W, E37N", "test": "Surface plasmon resonance binding assay", "conditions": "SPR", "in_short": "(§4)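 Point mutants of E. faecalis UPPS were made by site-directed mutagenesis and purified like wild type (Ni-NTA, then gel filtration). Enzyme (50 μg/mL) was amine-coupled to a carboxymethyl dextran chip. Test compound (0.4–50 μM) in phosphate-buffered saline with 0.005% Tween-20, pH 7.8, was flowed at 25 μL/min: 1.5 min association, 2.5 min dissociation. Reference-cell signal was subtracted, and KD came from a 1:1 model.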"}, "EfaUPPS M28A mutant": {"molecular_target": "EfaUPPS M28A mutant", "test": "UPPS inhibition assay, mutant enzyme", "assay_type": "biochemical, Enterococcus faecalis", "conditions": "M28A mutant versus wild-type EfaUPPS", "in_short": "as §3"}, "EfaUPPS W228A mutant": {"molecular_target": "EfaUPPS W228A mutant", "test": "UPPS inhibition assay, mutant enzyme", "assay_type": "biochemical, Enterococcus faecalis", "conditions": "W228A mutant versus wild-type EfaUPPS", "in_short": "as §3"}, "EfaUPPS N31F mutant": {"molecular_target": "EfaUPPS N31F mutant", "test": "UPPS inhibition assay, mutant enzyme", "assay_type": "biochemical, Enterococcus faecalis", "conditions": "N31F mutant versus wild-type EfaUPPS", "in_short": "as §3"}, "EfaUPPS N31A mutant": {"molecular_target": "EfaUPPS N31A mutant (Enterococcus faecalis, UniProt Q831K9, N37A)", "test": "UPPS inhibition assay, mutant enzyme", "assay_type": "biochemical", "in_short": "as §3"}, "EfaUPPS H46W mutant": {"molecular_target": "EfaUPPS H46W mutant", "test": "UPPS inhibition assay, mutant enzyme", "assay_type": "biochemical, Enterococcus faecalis", "conditions": "H46W mutant versus wild-type EfaUPPS", "in_short": "as §3"}, "EfaUPPS D29A mutant": {"molecular_target": "EfaUPPS D29A mutant (Enterococcus faecalis, UniProt Q831K9, D35A)", "test": "UPPS inhibition assay, mutant enzyme", "assay_type": "biochemical", "in_short": "as §3"}, "EfaUPPS M28W mutant [8]": {"molecular_target": "T2, EfaUPPS M28W mutant", "test": "UPPS inhibition assay, mutant enzyme", "assay_type": "biochemical", "conditions": "M28W mutant versus wild-type EfaUPPS", "in_short": "as §3"}, "EfaUPPS N31E mutant [9]": {"molecular_target": "T1, EfaUPPS N31E mutant", "test": "Surface plasmon resonance binding assay", "conditions": "SPR", "in_short": "as §4"}, "EfaUPPS M28E mutant": {"molecular_target": "EfaUPPS M28E mutant", "test": "UPPS inhibition assay, mutant enzyme", "assay_type": "biochemical, Enterococcus faecalis", "conditions": "M28E mutant versus wild-type EfaUPPS", "in_short": "as §3"}},
  "note": "Substitutions are numbered along the chain they refer to.",
  "data": [
    {"compound": "viridicatumtoxin B [VirB]", "values": [
      {"measurement": "IC50", "setting": "E. coli 70S ribosome", "value": 600, "unit": "µM"},
      {"measurement": "MIC", "setting": "Escherichia coli BAS 849", "value": 8, "unit": "µg/mL"},
      {"measurement": "growth of E. coli BAS 849", "setting": "[1]", "value": "rescued the cell growth"},
      {"measurement": "Kd", "setting": "wild-type EfaUPPS", "value": 11.5, "unit": "µM"},
      {"measurement": "growth of E. coli BAS 849", "setting": "[2]", "value": "completely inhibited"},
      {"measurement": "IC50", "setting": "[3]", "value": 0.0581, "unit": "µM"},
      {"measurement": "MIC", "setting": "normal E. coli species", "value": "> 64", "unit": "µg/mL"}
    ]},
    {"compound": "CN(C)[C@@H]1C(O)=C(C(N)=O)C(=O)[C@@]2(O)C(O)=C3C(=O)c4c(O)cccc4[C@@](C)(O)[C@H]3C[C@@H]12", "note": "[Tet, tetracycline, reference compound]", "values": [
      {"measurement": "IC50", "setting": "E. coli 70S ribosome", "value": 15, "unit": "µM"},
      {"measurement": "SPR binding signals", "setting": "wild-type EfaUPPS; EfaUPPS", "value": "cannot detect any binding signals"},
      {"measurement": "IC50 fold higher than that for VirA", "setting": "[4]", "value": 6, "unit": "fold"},
      {"measurement": "IC50 fold higher than that for VirA", "setting": "[3]", "value": 12, "unit": "fold"},
      {"measurement": "IC50 fold higher than that for VirA", "setting": "[5]", "value": 6, "unit": "fold"}
    ]},
    {"compound": "COc1cc(O)c2c(O)c3c(c4c2c1[C@]1(C4)C(C)=CCCC1(C)C)[C@H](O)[C@@]1(O)CC(=O)C(C(N)=O)=C(O)[C@@]1(O)C3=O", "note": "[VirA, viridicatumtoxin A]", "values": [
      {"measurement": "IC50", "setting": "E. coli 70S ribosome", "value": 700, "unit": "µM"},
      {"measurement": "MIC", "setting": "Escherichia coli BAS 849", "value": 8, "unit": "µg/mL"},
      {"measurement": "change of IC50 of mutant compared with wild-type enzyme", "setting": "EfaUPPS S74T mutant", "value": "decreased IC50"},
      {"measurement": "susceptibility of mutant compared with wild-type enzyme", "setting": "EfaUPPS R42A mutant", "value": "more susceptible"},
      {"measurement": "growth of E. coli BAS 849", "setting": "[1]", "value": "rescued the cell growth"},
      {"measurement": "IC50-MT/IC50-WT", "setting": "EfaUPPS N31E mutant [6]", "value": 42.4},
      {"measurement": "change of IC50 of mutant compared with wild-type enzyme", "setting": "EfaUPPS F73S mutant", "value": "decreased IC50"},
      {"measurement": "Kd", "setting": "wild-type EfaUPPS", "value": 123, "unit": "µM"},
      {"measurement": "Kd", "setting": "EfaUPPS M28W mutant [7]", "value": 9.8, "unit": "µM"},
      {"measurement": "binding affinity fold higher than the wild-type enzyme", "setting": "EfaUPPS M28W mutant [7]", "value": "about 12 fold"},
      {"measurement": "IC50-MT/IC50-WT", "setting": "EfaUPPS M28A mutant", "value": 0.5},
      {"measurement": "IC50", "setting": "[4]; EcoUPPS", "value": 3.9, "unit": "µM"},
      {"measurement": "growth of E. coli BAS 849", "setting": "[2]", "value": "completely inhibited"},
      {"measurement": "IC50", "setting": "[3]", "value": 1.6, "unit": "µM"},
      {"measurement": "IC50-MT/IC50-WT", "setting": "EfaUPPS W228A mutant", "value": 6.0},
      {"measurement": "IC50-MT/IC50-WT", "setting": "EfaUPPS N31F mutant", "value": 10.7},
      {"measurement": "change of IC50 of mutant compared with wild-type enzyme", "setting": "EfaUPPS N31A mutant", "value": "decreased IC50"},
      {"measurement": "IC50-MT/IC50-WT", "setting": "EfaUPPS H46W mutant", "value": 4.5},
      {"measurement": "MIC", "setting": "normal E. coli species", "value": "> 64", "unit": "µg/mL"},
      {"measurement": "susceptibility of mutant compared with wild-type enzyme", "setting": "EfaUPPS D29A mutant", "value": "more susceptible"},
      {"measurement": "IC50", "setting": "[5]; SauUPPS", "value": 4.1, "unit": "µM"},
      {"measurement": "IC50-MT/IC50-WT", "setting": "EfaUPPS M28W mutant [8]", "value": 0.2},
      {"measurement": "Kd", "setting": "EfaUPPS N31E mutant [9]", "value": 322, "unit": "µM"},
      {"measurement": "binding affinity decreased, fold, versus wild type", "setting": "EfaUPPS N31E mutant [9]", "value": "approximately 3 fold"},
      {"measurement": "IC50-MT/IC50-WT", "setting": "EfaUPPS M28E mutant", "value": 123.3}
    ]}
  ]
}
